In ChEMBL document CHEMBL4190362, “Synthesis, biological evaluation and quantitative structure-active relationships of 1,3-thiazolidin-4-one derivatives. A promising chemical scaffold endowed with high antifungal potency and low cytotoxicity” (Eur J Med Chem, 2017):
In brackets after ≈: the same amount, converted by molar mass.

Columns and labels:
Candida parapsilosis = experiment: Antifungal activity against Candida parapsilosis clinical isolates assessed as inhibition of microbial growth incubated for 24 hrs by broth microdilution method; type: functional; details: Lodderomyces parapsilosis
Procedure, shortened: (§1)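 Twenty-two clinical Candida isolates (8 C. albicans, 4 C. glabrata, 3 C. tropicalis, 3 C. krusei, 2 C. parapsilosis, 2 C. sake) were identified by colony morphology and biochemistry and subcultured at 35 °C for purity. Compounds were dissolved in DMSO and tested by broth microdilution in Sabouraud dextrose broth per NCCLS/CLSI/EUCAST guidance. Values are geometric mean MIC per species (µg/mL).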

[Candida] sake = Antifungal activity against Candida sake clinical isolates assessed as inhibition of microbial growth incubated for 24 hrs by broth microdilution method; type: functional; details: Fermentozyma sake; procedure, shortened: as §1
Enterobacter = experiment: Antibacterial activity against Enterobacter spp. assessed as inhibition of microbial growth incubated for 18 to 22 hrs by broth microdilution method; type: functional
Procedure, shortened: (§2)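 Broth microdilution in Mueller-Hinton II broth following NCCLS recommendations; compounds dissolved in DMSO.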

Staphylococcus aureus = experiment: Antibacterial activity against Staphylococcus aureus assessed as inhibition of microbial growth incubated for 18 to 22 hrs by broth microdilution method; type: functional; procedure, shortened: as §2
Proteus mirabilis = experiment: Antibacterial activity against Proteus mirabilis assessed as inhibition of microbial growth incubated for 18 to 22 hrs by broth microdilution method; type: functional; procedure, shortened: as §2
Klebsiella oxytoca = experiment: Antibacterial activity against Klebsiella oxytoca assessed as inhibition of microbial growth incubated for 18 to 22 hrs by broth microdilution method; type: functional; procedure, shortened: as §2
[1] = Selectivity index, ratio of CC50 for human Hep2 cells to MIC for Candida albicans clinical isolates; type: toxicity; details: HEp-2 cells, read-out: Selectivity Index
Procedure, shortened: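 Calculated as Hep2 CC50 (Trypan Blue exclusion, 24 h, 37 °C) divided by MIC against C. albicans.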

Candida albicans = experiment: Antifungal activity against Candida albicans clinical isolates assessed as inhibition of microbial growth incubated for 24 hrs by broth microdilution method; type: functional; procedure, shortened: as §1
Escherichia coli = experiment: Antibacterial activity against Escherichia coli assessed as inhibition of microbial growth incubated for 18 to 22 hrs by broth microdilution method; type: functional; procedure, shortened: as §2
[2] = tested on: Streptococcus alpha-hemolyticus (Streptococcus sp.); experiment: Antibacterial activity against Streptococcus Streptococcus alpha hemolyticus assessed as inhibition of microbial growth incubated for 18 to 22 hrs by broth microdilution method
Enterococcus faecalis = experiment: Antibacterial activity against Streptococcus faecalis assessed as inhibition of microbial growth incubated for 18 to 22 hrs by broth microdilution method; type: functional; procedure, shortened: as §2
Nakaseomyces glabratus = experiment: Antifungal activity against Candida glabrata clinical isolates assessed as inhibition of microbial growth incubated for 24 hrs by broth microdilution method; type: functional; procedure, shortened: as §1
Candida tropicalis = experiment: Antifungal activity against Candida tropicalis clinical isolates assessed as inhibition of microbial growth incubated for 24 hrs by broth microdilution method; type: functional; procedure, shortened: as §1
Staphylococcus warneri = experiment: Antibacterial activity against Staphylococcus warneri assessed as inhibition of microbial growth incubated for 18 to 22 hrs by broth microdilution method; type: functional; procedure, shortened: as §2
Pichia kudriavzevii = experiment: Antifungal activity against Candida krusei clinical isolates assessed as inhibition of microbial growth incubated for 24 hrs by broth microdilution method; type: functional; procedure, shortened: as §1
[3] = Cytotoxicity against human Hep2 cells assessed as reduction in cell viability incubated for 24 hrs by trypan blue dye exclusion assay; type: cell-based; details: HEp-2 cells
Procedure, shortened: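 Hep2 (human laryngeal epidermoid carcinoma) cells were exposed to five concentrations from 0.05 to 100 µg/mL for 24 h at 37 °C, and viability was scored by Trypan Blue exclusion as survival fraction. Controls were medium alone, DMSO-treated cells and 1 mM sodium nitroprusside. CC50 is the mean ± SD of at least three independent experiments.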

Row | SMILES | MIC (Candida parapsilosis) [mg/L] | MIC ([Candida] sake) [mg/L] | MIC (Enterobacter) [mg/L] | MIC (Staphylococcus aureus) [mg/L] | MIC (Proteus mirabilis) [mg/L] | MIC (Klebsiella oxytoca) [mg/L] | MIC (Candida albicans) [mg/L] | MIC (Escherichia coli) [mg/L] | MIC (Enterococcus faecalis) [mg/L] | MIC (Nakaseomyces glabratus) [mg/L] | MIC (Candida tropicalis) [mg/L] | MIC (Staphylococcus warneri) [mg/L] | MIC (Pichia kudriavzevii) [mg/L] | selectivity ratio [1] | MIC [2] [mg/L] | CC50 at 24 h [3] [mg/L]
1 | O=C1CSC(NN=C2CCCCCCC2)=N1 | 32 | 32 | ≥ 256 | ≥ 256 | ≥ 256 | ≥ 256 | 8 | ≥ 256 | ≥ 256 | 8 | 8 | ≥ 256 | 32 |  | ≥ 256 | 
2 | C/C(=N/N=C1\NC(=O)CS1)c1ccc2c(c1)OCCO2 | 16 | 8 | ≥ 256 | ≥ 256 | ≥ 256 | ≥ 256 | 4 | ≥ 256 | ≥ 256 | 4 | 4 | ≥ 256 | 8 |  | ≥ 256 | 
3 | C/C(=N/N=C1\NC(=O)CS1)c1cccnc1 | 256 | 256 | ≥ 256 | ≥ 256 | ≥ 256 | ≥ 256 | 256 | ≥ 256 | ≥ 256 | 256 | 256 | ≥ 256 | 256 |  | ≥ 256 | 
4 | Clc1ccccc1C(c1ccccc1)(c1ccccc1)n1ccnc1 [CLOTRIMAZOLE] | 2 | 2 |  |  |  |  | 2 |  |  | 2 | 2 |  | 2 | 19 |  | 38.8 (≈ 113 µM)
5 | C/C(=N/N=C1\NC(=O)CS1)c1ccc(Cl)s1 | 8 | 16 | ≥ 256 | ≥ 256 | ≥ 256 | ≥ 256 | 8 | ≥ 256 | ≥ 256 | 8 | 8 | ≥ 256 | 16 |  | ≥ 256 | 
6 | C/C(=N/N=C1\NC(=O)CS1)c1ccc2ccc3ccccc3c2c1 | 16 | 16 | ≥ 256 | ≥ 256 | ≥ 256 | ≥ 256 | 4 | ≥ 256 | ≥ 256 | 4 | 4 | ≥ 256 | 8 |  | ≥ 256 | 
7 | C/C(=N/N=C1\NC(=O)CS1)c1c[nH]c2ccccc12 | 4 | 16 | ≥ 256 | ≥ 256 | ≥ 256 | ≥ 256 | 4 | ≥ 256 | ≥ 256 | 8 | 8 | ≥ 256 | 2 |  | ≥ 256 | 

More lines, main results first:

Row | MIC (Candida parapsilosis) [mg/L] | MIC ([Candida] sake) [mg/L] | MIC (Enterobacter) [mg/L] | MIC (Staphylococcus aureus) [mg/L] | MIC (Proteus mirabilis) [mg/L] | MIC (Klebsiella oxytoca) [mg/L] | MIC (Candida albicans) [mg/L] | MIC (Escherichia coli) [mg/L] | MIC (Enterococcus faecalis) [mg/L] | MIC (Nakaseomyces glabratus) [mg/L] | MIC (Candida tropicalis) [mg/L] | MIC (Staphylococcus warneri) [mg/L] | MIC (Pichia kudriavzevii) [mg/L] | SMILES | selectivity ratio [1] | MIC [2] [mg/L] | CC50 at 24 h [3] [mg/L]
8 | 2 | 2 | ≥ 256 | ≥ 256 | ≥ 256 | ≥ 256 | 2 | ≥ 256 | ≥ 256 | 2 | 2 | ≥ 256 | 2 | CC1CC/C(=N/N=C2\NC(=O)CS2)C1 (stereo unspecified) | 25 | ≥ 256 | 50.8 (≈ 240 µM)
9 | 2 | 2 | ≥ 256 | ≥ 256 | ≥ 256 | ≥ 256 | 2 | ≥ 256 | ≥ 256 | 2 | 2 | ≥ 256 | 2 | O=C1CS/C(=N/N=C2CCCCC2)N1Cc1ccccc1 | 11 |  | 22.8 (≈ 75.6 µM)
10 | 2 | 4 | ≥ 256 | ≥ 256 | ≥ 256 | ≥ 256 | 4 | ≥ 256 | ≥ 256 | 1 | 1 | ≥ 256 | 2 | CCCC/C(CC)=N\N=C1/NC(=O)CS1 | 11.5 | ≥ 256 | 46.4 (≈ 204 µM)
11 | 2 | 2 | ≥ 256 | ≥ 256 | ≥ 256 | ≥ 256 | 2 | ≥ 256 | ≥ 256 | 2 | 2 | ≥ 256 | 2 | C/C(=N/N=C1/SCC(=O)N1Cc1ccccc1)c1cccnc1 | 18.5 |  | 37.4 (≈ 115 µM)
12 | 4 | 2 | ≥ 256 | ≥ 256 | ≥ 256 | ≥ 256 | 2 | ≥ 256 | ≥ 256 | 2 | 32 | ≥ 256 | 2 | CCCC/C(C)=N\N=C1/NC(=O)CS1 |  | ≥ 256 | 
13 | 4 | 8 | ≥ 256 | ≥ 256 | ≥ 256 | ≥ 256 | 16 | ≥ 256 | ≥ 256 | 8 | 4 | ≥ 256 | 8 | O=C1CS/C(=N/N=C\c2ccc([N+](=O)[O-])cc2)N1 |  | ≥ 256 | 
14 | 2 | 2 | ≥ 256 | ≥ 256 | ≥ 256 | ≥ 256 | 2 | ≥ 256 | ≥ 256 | 2 | 2 | ≥ 256 | 2 | C/C(=N/N=C1\NC(=O)CS1)c1ccco1 |  | ≥ 256 | 
